High-throughput results from PubChem BioAssay.
This is a sample that favours compounds with a hit; in the whole collection about 1.8% have one here.
PG9 Ab binder: PG9 antibody binding by small molecule | TR-FRET gp120-PG9 antibody binding | inhibition, % at 6.7 µM | actives 0.43% (n = 360,000) | AID 624416; in the data active means inhibition above about 8.5%
Rev-erbA mod: modulators of human Rev-erb alpha DNA binding; Rev-erbα–FITC-DNA binding, fluorescence polarization, 90 min; P20393; actives 0.79% (n = 370,000); activity, % at 10 µM;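 active means activity above about 14%, limit read from the data; passing the limit was not always enough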;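 further: 0% = DMSO wells with 35 nM protein and 100% = DMSO wells with 750 nM protein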
Rin1 Abl inh: inhibitors of human Rin1-Abl protein interaction. P00519+Q13671. TR-FRET Rin1/Abl binding, biochemical. inhibition, % at 7.35 µM. actives 0.4% (n = 360,000); in the data active means inhibition above about 5%, passing the limit was not always enough
Target sequence (P00519 whole entry, looked up): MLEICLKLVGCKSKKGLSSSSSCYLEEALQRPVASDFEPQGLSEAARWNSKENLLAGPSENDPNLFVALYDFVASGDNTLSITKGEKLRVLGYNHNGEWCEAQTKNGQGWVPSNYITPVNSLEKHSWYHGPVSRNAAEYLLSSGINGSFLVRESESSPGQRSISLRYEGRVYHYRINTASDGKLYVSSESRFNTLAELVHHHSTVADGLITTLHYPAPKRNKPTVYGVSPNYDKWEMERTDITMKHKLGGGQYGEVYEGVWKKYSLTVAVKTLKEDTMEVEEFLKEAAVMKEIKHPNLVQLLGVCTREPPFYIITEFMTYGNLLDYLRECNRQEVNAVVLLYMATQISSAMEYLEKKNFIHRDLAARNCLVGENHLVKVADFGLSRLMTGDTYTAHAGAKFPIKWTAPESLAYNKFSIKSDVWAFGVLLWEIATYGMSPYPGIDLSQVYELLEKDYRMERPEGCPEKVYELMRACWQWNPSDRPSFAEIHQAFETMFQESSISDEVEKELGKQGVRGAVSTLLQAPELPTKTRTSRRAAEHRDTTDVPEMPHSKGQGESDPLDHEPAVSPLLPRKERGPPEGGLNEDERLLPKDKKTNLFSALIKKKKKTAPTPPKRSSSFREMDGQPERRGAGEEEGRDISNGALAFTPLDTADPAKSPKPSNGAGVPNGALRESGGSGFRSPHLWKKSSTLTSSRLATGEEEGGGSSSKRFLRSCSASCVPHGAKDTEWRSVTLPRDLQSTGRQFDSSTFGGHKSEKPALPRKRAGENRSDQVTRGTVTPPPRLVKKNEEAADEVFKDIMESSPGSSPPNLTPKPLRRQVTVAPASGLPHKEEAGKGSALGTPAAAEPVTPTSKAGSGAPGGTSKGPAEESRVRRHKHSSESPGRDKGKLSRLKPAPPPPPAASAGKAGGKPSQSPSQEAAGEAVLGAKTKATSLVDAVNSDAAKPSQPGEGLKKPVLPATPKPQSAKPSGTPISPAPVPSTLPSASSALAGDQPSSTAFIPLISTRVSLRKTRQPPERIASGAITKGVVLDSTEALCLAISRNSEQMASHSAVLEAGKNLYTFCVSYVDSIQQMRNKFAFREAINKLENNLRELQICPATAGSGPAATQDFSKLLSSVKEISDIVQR
Target sequence (Q13671 whole entry, looked up): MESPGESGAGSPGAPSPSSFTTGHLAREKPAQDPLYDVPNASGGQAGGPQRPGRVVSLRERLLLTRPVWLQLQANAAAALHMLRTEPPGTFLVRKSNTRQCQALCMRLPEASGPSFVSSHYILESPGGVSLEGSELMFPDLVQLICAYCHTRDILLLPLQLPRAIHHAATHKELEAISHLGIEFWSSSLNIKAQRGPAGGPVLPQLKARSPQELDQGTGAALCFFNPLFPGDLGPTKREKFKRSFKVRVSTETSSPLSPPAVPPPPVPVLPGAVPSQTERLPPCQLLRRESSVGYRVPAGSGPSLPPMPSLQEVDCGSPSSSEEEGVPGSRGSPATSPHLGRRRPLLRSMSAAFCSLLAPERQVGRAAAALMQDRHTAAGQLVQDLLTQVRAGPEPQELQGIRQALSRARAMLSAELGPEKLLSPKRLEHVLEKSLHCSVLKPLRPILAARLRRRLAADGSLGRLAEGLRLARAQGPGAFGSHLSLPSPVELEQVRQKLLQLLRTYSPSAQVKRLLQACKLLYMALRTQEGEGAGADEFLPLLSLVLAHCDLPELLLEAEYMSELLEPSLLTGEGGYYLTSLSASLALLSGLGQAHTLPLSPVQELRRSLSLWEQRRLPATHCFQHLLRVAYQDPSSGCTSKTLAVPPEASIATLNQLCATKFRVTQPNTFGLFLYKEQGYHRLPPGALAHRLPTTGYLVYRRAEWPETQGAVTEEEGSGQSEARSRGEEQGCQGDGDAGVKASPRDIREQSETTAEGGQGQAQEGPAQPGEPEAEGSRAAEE
Tb MetRS inh: Trypanosoma brucei MetRS inhibition; purified T. brucei MetRS, ATP depletion, Kinase-Glo luminescence; inhibition, % at 11.9 µM; actives 0.4% (n = 360,000); AID 624268;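 active means inhibition above a per-plate cutoff of the control wells' mean inhibition plus 3 SD, cut at about 5.5% in these data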;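 further: 0% = DMSO wells median and 100% = median of wells with control inhibitor compound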
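assay system = parasite MetRS enzyme | timing = 15 min preincubation, 2 h reaction, all 25 °C | evaluation = percent inhibition relative to median high and low control wells | medium = HEPES buffer containing pyrophosphatase, BSA, spermine, DTT | compound = single dose, 11.9 µM final nominal, 0.9% final DMSO | detection = Kinase-Glo luminescence, ATP depletion format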
PG9 binder conf: PG9 antibody binding, confirmed. shares compounds with PG9 Ab binder. TR-FRET PG9 antibody binding, biochemical. inhibition, % at 6.7 µM. actives 90% (n = 1,500). AID 651571; in the data active means inhibition above about 9%
PGV04 counter: binds control antibody PGV04 in PG9 binder counter-screen; shares compounds with PG9 Ab binder; TR-FRET PGV04 antibody-gp120 binding, biochemical; inhibition, % at 6.7 µM; actives 95% (n = 1,500); in the data active means inhibition above about 9.5%
PG9 binder DR: small molecules binding HIV-1 gp120 antibody PG9. shares compounds with PG9 Ab binder. TR-FRET PG9 antibody-gp120 binding inhibition. IC50, µM. 95 tested, under 10 active. AID 651848; in the data active means IC50 below about 10 µM
PGV04 binding DR: PGV04 binding, dose response counter-screen; actives 20% (n = 95); IC50, µM; shares compounds with PG9 Ab binder; TR-FRET binding to control antibody PGV04
PG126 binding DR: counter-screen for PG9 binders: binding to control antibody PG126; shares compounds with PG9 Ab binder; TR-FRET binding to antibody PG126, counterscreen; IC50, µM; actives 20% (n = 95)
Rev-erbA confirm: confirmation of modulators of human Rev-erb alpha DNA binding; shares compounds with Rev-erbA mod; Rev-erb alpha FITC-DNA binding, fluorescence polarization, 90 min; activation, % at 25 µM; actives 61% (n = 3,000);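 active means activation at or above a set limit, or at least 3 SD above the negative control mean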;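 further: 0% = 35 nM protein with DMSO and 100% = 750 nM protein high control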
RORg DNA counter: counter-screen for Rev-erb alpha modulators: RORgamma DNA binding; AID 1259320; purified RORgamma protein-FITC-DNA binding, fluorescence polarization; shares compounds with Rev-erbA mod; actives 8% (n = 910); IC50, µM;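 active means Compounds whose fitted half-maximal concentration for disrupting protein-DNA binding is below 10 micromolar; the record names Rev-erb in its text, so the target is in doubt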
* = called active by the depositor; i = inactive; . = no result shown. Unless noted, no stated cut-off is given here; in the data, active means IC50 below about 9 µM; inactive means the rest.

SMILES | PG9 Ab binder | Rev-erbA mod | Rin1 Abl inh | Tb MetRS inh | PG9 binder conf | PGV04 counter | Rev-erbA confirm | others
CCOC(=O)c1c(C)[nH]c(C(=O)CN2CCOCC2)c1C | 2 | -6 | 2 | 0 | . | . | .
Cc1ccc(S(=O)(=O)N/N=C/c2c[nH]c3ccccc23)cc1 | -3 | 4 | -1 | 0 | . | . | .
O=C(Nc1cccc(-c2nc3ccccc3o2)c1)c1ccc(N2C(=O)C3C4C=CC(C4)C3C2=O)cc1 (configuration not stated) | -2 | 10 | 0 | 0 | . | . | .
CCOC(=O)c1cc(C(=O)OCC)c2cc(Br)ccc2n1 | 11* | 40* | -10 | -1 | 12* | 17* | 38* | RORg DNA counter=>40
O=c1c2ccccc2nc2sc(Nc3ccc(F)cc3)nn12 | 12* | 100* | 2 | 0 | 23* | 24* | 92* | RORg DNA counter=>40
Cn1c(SCC(=O)NCc2ccc3c(c2)OCO3)ncc(C(=O)Nc2ccc(F)cc2)c1=O | 21* | 40* | -2 | 0 | 16* | 18* | 51* | RORg DNA counter=>40
Cc1cccc(C)c1NC(=O)COc1ccccc1C(=O)Nc1ccc(Br)cn1 | 62* | 118* | -98 | -1 | 61* | 83* | 92* | RORg DNA counter=>40
CCc1cccc(C)c1NC(=O)C1CCCN1C(=O)NCc1ccccc1 (configuration not stated) | -2 | -5 | -2 | 0 | . | . | .
COC(=O)[C@]12C[C@H](CC(=O)N3CCC(c4ccccc4)CC3)C(=O)N(CCC3=CCCCC3)C1=C[C@H](C(C)C)O[C@@H]2C1CC1 | . | 3 | . | . | . | . | .
O=C1NC(=S)S/C1=C\c1cc2ccccc2nc1N1CCCCC1 | 2 | 3 | 2 | 0 | . | . | .
CCSCCCn1[nH]c2ccccc2c1=O | -2 | 5 | -1 | -1 | . | . | .
Cc1ccc(CNC(=O)O[C@H]2CC[C@@]34CCCN3C(=O)CCC[C@H]4C2)cc1 | . | 6 | . | . | . | . | .
CCn1c(=NC(=O)c2ccc(N3C(=O)CCC3=O)cc2)sc2c(OC)ccc(OC)c21 | 16* | 82* | -39 | 0 | 31* | 56* | 96* | RORg DNA counter=i
O=S(=O)([N-]c1nc2ccccc2nc1-n1cc[n+](Cc2ccccc2)c1)c1ccc(Cl)cc1 | 42* | 42* | 1 | 0 | 41* | 58* | 11
Cc1ccc(C)c(S(=O)(=O)N2CCN(C(=O)c3ccccc3Cc3ccccc3)CC2)c1 | 0 | -1 | 1 | 0 | . | . | .
Cc1cc(-n2c(SCC(=O)NCc3cccs3)nc3n[nH]c(C)c3c2=N)ccc1Cl | 38* | 43* | -26 | -1 | 33* | 44* | 28*
Cc1ccc(C)c(NC(=O)C2CCCN2S(=O)(=O)c2cccc3cccnc23)c1 (configuration not stated) | . | 3 | . | . | . | . | .
COc1cc(NC(=O)CCn2c(=S)[nH]c3ccccc3c2=O)cc(OC)c1OC | 81* | 27* | -3 | 0 | 79* | 81* | 36* | RORg DNA counter=>40
CCOC(=O)c1c(NC(=O)C2c3ccccc3Oc3ccccc32)sc(C(N)=O)c1C | 33* | 41* | -2 | -1 | 28* | 41* | 26*
CCOC(=O)c1sc(=NC(=O)c2ccc(C)cc2)n(C)c1C | 22* | 20* | -11 | 0 | 22* | 53* | 9
O=C(N[C@H](C(=O)N1CCC[C@H]1C(=O)NC1CCCC1)C1CCCCC1)c1nccs1 | -2 | 0 | . | . | . | . | .
CCOc1cc(/C=C2\C(=O)NN(c3ccccc3)C2=O)cc([N+](=O)[O-])c1O | -14 | -9 | 1 | 1 | . | . | .
O=[N+]([O-])c1ccc(N=NNc2ccccc2)cc1 | . | . | 0 | 0 | . | . | .
O=C(CNC(=O)c1sc2ccccc2c1Cl)NCc1cccc(C(F)(F)F)c1 | 15* | 31* | -10 | 0 | 17* | 19* | 17*
Cc1nonc1NC(=O)CSc1nc(C2CCCCC2)nc2ccccc12 | 0 | 0 | 0 | 0 | . | . | .
SMILES | PG9 Ab binder | Rev-erbA mod | Rin1 Abl inh | Tb MetRS inh | PG9 binder conf | PGV04 counter | Rev-erbA confirm | others
COc1cccc2c1C(=O)c1c(O)c3c(c(O)c1C2=O)C[C@@](O)(C(=O)CO)C[C@@H]3OC1C[C@H](N)[C@H](O)[C@H](C)O1 (some centres not stated) | . | 2 | . | . | . | . | .
COc1cc2cc(Br)cc(Br)c2nc1C | 47* | 37* | -63 | 0 | 40* | 54* | 22*
O=C1c2cccc3cccc(c23)C(=O)N1Cc1ccccc1 | 51* | 36* | 0 | -1 | 60* | 69* | 13
Cc1ccc(S(=O)(=O)N2CCCC(C(=O)Nc3c(C)n(C)n(-c4ccccc4)c3=O)C2)cc1C (configuration not stated) | . | -7 | . | . | . | . | .
Cc1sc2nc(SCC(=O)NCc3ccco3)n(-c3ccccc3)c(=O)c2c1C | 51* | 102* | 1 | 0 | 58* | 75* | 85*
COc1ccccc1NC(=O)c1sc2ncn(Cc3ccccc3C)c(=O)c2c1C | 52* | 62* | -5 | -1 | 55* | 74* | 23*
OC[C@H]1O[C@H](O)C[C@@H](O)[C@@H]1O | . | 4 | . | . | . | . | .
Cc1cc(=O)oc2cc(OCC(=O)Nc3ccccc3C(=O)O)ccc12 | -1 | -2 | 3 | 0 | . | . | .
Cc1ccccc1NC(=O)CSc1nnc(-c2cc(-c3ccccc3)n[nH]2)n1N | . | -6 | . | . | . | . | .
CCc1cccc(NC(=O)c2ccc(Cn3c(=O)[nH]c4ccsc4c3=O)cc2)c1 | 25* | 55* | 4 | -2 | 29* | 40* | 60* | RORg DNA counter=i
Cc1ccc(-n2nc3c(N4CCC(C(=O)NCCc5cccs5)CC4)nnc(C)c3c2C)cc1 | 12* | 30* | -4 | 0 | 25* | 36* | 36* | RORg DNA counter=>40
Cc1cc2nc(-c3ccc(SCC(=O)Nc4ccc(S(=O)(=O)N5CCCC5)cc4)nc3)[nH]c2cc1C | 16* | 31* | -10 | 0 | 8 | 27* | 32*
COc1ccc(S[C@]2(C(=O)N3CCCC3)CC(=O)N(C(=O)CCc3ccccc3)[C@@H]2c2ccc(OC)cc2)cc1 | . | -2 | . | . | . | . | .
